Measurements taken from ChEMBL document CHEMBL3392964, “Design, synthesis, and evaluation of novel imidazo[1,2-a][1,3,5]triazines and their derivatives as focal adhesion kinase inhibitors with antitumor activity” (J Med Chem, 2015).
Each block holds one compound with its values, some of them ahead of it. Calls of active or inactive are those of the source. The calls are words filed in the database; no cut-off is given here.

Experiments:
Focal adhesion kinase 1 = Focal adhesion kinase 1 (Homo sapiens, UniProt Q05397); assay: Inhibition of FAK (unknown origin) using ULight-poly GT as substrate after 1.6 hrs by TR-FRET assay
[1] = (§1) Inhibition of colony formation in human HCT116 cells after 2 weeks by crystal violet staining-based assay; type: functional, cell-based; details: HCT-116, 336 h
Outline: (§2)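 Seeding: 250 cells per well for HCT-116, 300 for U87MG, MDA-MB-231 and PC-3; incubated overnight, then exposed to a range of concentrations for 2 weeks. Fixed in 4% paraformaldehyde 30 min at room temperature, stained with 0.1% crystal violet. Colonies over 50 cells counted; colony formation rate calculated; IC50 by nonlinear regression.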

HCT-116 = assay: as §1; type: functional, cell-based; outline: as §2
[2] = Antiproliferative activity against human PC3 cells after 48 hrs by WST-1 assay; type: functional, cell-based; details: PC-3, 48 h
Outline: (§3)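 Exponentially growing cells in DMEM/10% FBS seeded at 5 × 10^3 per well, left overnight, then exposed 48 h to compounds diluted from DMSO; WST-1 added for 2 h, absorbance at 450 nm (reference 620 nm); viability as ratio to DMSO controls; three independent experiments, triplicate points; IC50 by nonlinear regression (log inhibitor vs normalized response, variable slope).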

MDA-MB-231 [3] = assay: Inhibition of colony formation in human MDA-MB-231 cells after 2 weeks by crystal violet staining-based assay; type: functional, cell-based; details: for IC50: MDA-MB-231, 336 h; outline: as §2
U-87 MG = assay: Reduction of cell adherence in human U87MG cells after 30 mins by toluidine blue staining-based […]; type: functional; details: U-87MG ATCC
Outline: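 U87-MG cells grown in 10% serum, trypsinised, diluted to 100 000 cells/mL in 10% serum medium, then treated 30 min with compound or DMSO. 20 000 cells per well allowed to attach 1 h. Fixed in 4% paraformaldehyde 30 min, stained with 0.1% toluidine blue in 4% PFA 30 min, washed, OD read at 620 nm for attached cells.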

U-87MG ATCC [4] = assay: Antimigratory activity in human U87MG cells at 2 uM […] by transwell membrane assay; type: functional, cell-based
[5] = (§4) Inhibition of colony formation in human PC3 cells after 2 weeks by crystal violet staining-based assay; type: functional, cell-based; details: PC-3, 336 h; outline: as §2
PC-3 = assay: as §4; type: functional, cell-based; outline: as §2
[6] = Antiproliferative activity against human HCT116 cells after 48 hrs by WST-1 assay; type: functional, cell-based; details: HCT-116, 48 h; outline: as §3
[7] = (§5) Inhibition of colony formation in human U87MG cells after 2 weeks by crystal violet staining-based assay; type: functional, cell-based, U-87MG ATCC; details: U-87 MG, 336 h; outline: as §2
U-87MG ATCC [8] = assay: as §5; type: functional, cell-based; outline: as §2
MDA-MB-231 [9] = assay: Antiproliferative activity against human MDA-MB-231 cells after 48 hrs by WST-1 assay; type: functional, cell-based; details: MDA-MB-231, 48 h; outline: as §3
[10] = Antiproliferative activity against human U87MG cells after 48 hrs by WST-1 assay; type: functional, cell-based, U-87MG ATCC; details: U-87 MG; outline: as §3
U-87MG ATCC [11] = assay: Antimigratory activity in human U87MG cells after 30 mins by boyden chamber assay; type: functional, cell-based
U-87MG ATCC [12] = assay: Antimigratory activity in human U87MG cells at 4 uM […] by transwell membrane assay; type: functional, cell-based

Focal adhesion kinase 1, sequence (Q05397 whole entry): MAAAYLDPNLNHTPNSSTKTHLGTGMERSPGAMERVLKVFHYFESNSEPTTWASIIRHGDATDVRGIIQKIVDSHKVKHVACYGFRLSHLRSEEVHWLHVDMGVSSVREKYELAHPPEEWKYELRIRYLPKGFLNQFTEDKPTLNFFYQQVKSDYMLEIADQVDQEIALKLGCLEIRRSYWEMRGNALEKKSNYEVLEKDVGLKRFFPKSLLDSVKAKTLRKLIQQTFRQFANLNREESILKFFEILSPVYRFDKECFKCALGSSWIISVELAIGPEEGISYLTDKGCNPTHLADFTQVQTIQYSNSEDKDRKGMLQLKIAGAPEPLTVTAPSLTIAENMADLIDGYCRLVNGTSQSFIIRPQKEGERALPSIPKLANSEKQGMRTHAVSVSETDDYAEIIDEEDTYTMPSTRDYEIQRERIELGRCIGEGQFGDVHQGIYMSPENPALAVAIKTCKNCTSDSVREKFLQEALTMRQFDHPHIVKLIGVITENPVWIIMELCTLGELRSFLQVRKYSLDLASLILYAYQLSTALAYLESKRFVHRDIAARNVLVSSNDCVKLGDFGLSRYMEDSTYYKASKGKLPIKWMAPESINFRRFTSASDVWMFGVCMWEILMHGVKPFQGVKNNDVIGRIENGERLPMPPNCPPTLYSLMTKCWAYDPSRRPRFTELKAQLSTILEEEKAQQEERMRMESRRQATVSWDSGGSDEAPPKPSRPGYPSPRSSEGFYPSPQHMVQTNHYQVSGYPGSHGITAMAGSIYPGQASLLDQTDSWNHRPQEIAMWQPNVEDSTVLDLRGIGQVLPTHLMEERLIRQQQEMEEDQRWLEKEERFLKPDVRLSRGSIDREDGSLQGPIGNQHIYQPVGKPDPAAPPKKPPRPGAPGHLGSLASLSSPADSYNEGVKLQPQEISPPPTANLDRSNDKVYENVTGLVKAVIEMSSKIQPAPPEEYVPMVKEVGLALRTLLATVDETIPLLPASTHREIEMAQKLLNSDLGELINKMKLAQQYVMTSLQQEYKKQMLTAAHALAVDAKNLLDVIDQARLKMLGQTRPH

Compound: COC(=O)c1ccccc1Nc1nc(Nc2ccc(CN)cc2)n2ccnc2n1
- IC50 (Focal adhesion kinase 1): 0.28 µM

Compound: CNC(=O)c1ccccc1Nc1nc(Nc2ccc(N3CCOCC3)cc2OC)nc2nccn12
- IC50 [1]: 0.02 µM
- inhibition (HCT-116): Dose-dependent effect
- IC50 [2]: 0.27 µM
- IC50 (Focal adhesion kinase 1): 0.33 µM
- inhibition (MDA-MB-231 [3]): Dose-dependent effect
- IC50 (MDA-MB-231 [3]): > 10 µM
- Activity (U-87 MG): Dose-dependent effect
- Activity (U-87MG ATCC [4]): Active
- IC50 [5]: 0.63 µM
- inhibition (PC-3): Dose-dependent effect
- IC50 [6]: 0.34 µM
- IC50 [7]: 1.4 µM
- inhibition (U-87MG ATCC [8]): Dose-dependent effect
- IC50 (MDA-MB-231 [9]): > 10 µM
- IC50 [10]: 2.31 µM
- Activity (U-87MG ATCC [11]): Dose-dependent effect

Compound: COc1cc(NC2=Nc3nccn3C(Cc3ccccc3NC(C)=O)N2)cc(OC)c1OC (centres undefined)
- IC50 (Focal adhesion kinase 1): 8.91 µM

Compound: CNC(=O)c1ccccc1Nc1nc(Nc2ccc(C#N)cc2)nc2nccn12
- IC50 (Focal adhesion kinase 1): 0.71 µM

Compound: CNC(=O)c1ccccc1Cc1nc(Nc2cc(OC)c(OC)c(OC)c2)nc2nccn12
- IC50 (Focal adhesion kinase 1): 0.18 µM

Compound: CS(=O)(=O)Nc1ccccc1Nc1nc(Nc2ccc(C#N)cc2)n2ccnc2n1
- IC50 (Focal adhesion kinase 1): 1.73 µM

Compound: COC(=O)c1ccccc1Nc1nc(Nc2ccc(N3CCOCC3)cc2OC)n2ccnc2n1
- IC50 (Focal adhesion kinase 1): 0.57 µM

Compound: C=COC(=O)NCc1ccc(Nc2nc(Nc3ccccc3C(=O)OC)n3ccnc3n2)cc1
- IC50 (Focal adhesion kinase 1): 0.5 µM

The next lines start with results.

- IC50 (Focal adhesion kinase 1): 0.57 µM
Compound: COC(=O)c1ccccc1Nc1nc(Nc2cc(OC)c(OC)c(OC)c2)n2ccnc2n1

- IC50 (Focal adhesion kinase 1): 0.31 µM
Compound: CNC(=O)c1ccccc1Nc1nc(Nc2cc(OC)c(OC)c(OC)c2)n2ccnc2n1

- IC50 [1]: 0.76 µM
- IC50 (Focal adhesion kinase 1): 0.23 µM
- IC50 (MDA-MB-231 [3]): 3.9 µM
- IC50 [5]: 0.99 µM
- IC50 [7]: 0.22 µM
- IC50 (MDA-MB-231 [9]): > 10 µM
Compound: CNC(=O)c1ccccc1Nc1nc(Nc2cc(OC)c(OC)c(OC)c2)nc2nccn12
- IC50 [2]: 0.35 µM
- Activity (U-87 MG): Dose-dependent effect
- IC50 [6]: 0.95 µM
- IC50 [10]: 4.2 µM
- Activity (U-87MG ATCC [12]): Active
- Activity (U-87MG ATCC [11]): Dose-dependent effect

- IC50 (Focal adhesion kinase 1): 0.84 µM
Compound: COc1cc(Nc2nc(Cc3ccccc3NS(C)(=O)=O)nc3nccn23)cc(OC)c1OC

- IC50 (Focal adhesion kinase 1): 0.28 µM
Compound: COC(=O)c1ccccc1Nc1nc(Nc2cc(OC)c(OC)c(OC)c2)nc2nccn12
